A selection: hits, their analogues and other compounds. The true share with any hit is near 3.5%.
PAFAH2 inh = PAFAH2 (human) inhibition | Q99487 | recombinant PAFAH2, FP-rhodamine activity probe, fluorescence polarization | inhibition, % at 3.39 µM | 340,000 tested, 0.99% active | AID 492956;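 active means inhibition above the mean over all tested compounds plus 3 SD, cut at about 30% in these data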;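 further: inhibitors block probe labeling of enzyme so polarization drops; 0% = enzyme with DMSO and 100% = wells lacking PAFAH2 protein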
PAFAH1B2 FP inh = inhibitors of human PAFAH1B2 | P68402 | recombinant PAFAH1B2, FP-rhodamine activity probe, fluorescence polarization | inhibition, % at 3.39 µM | 340,000 tested, 1.2% active;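 active means inhibition above the mean of all tested compounds plus 3 SD, cut at about 24% in these data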;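 further: 0% = enzyme with DMSO and 100% = wells lacking PAFAH1B2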
PREPL inh = inhibitors of human prolyl oligopeptidase-like enzyme PREPL; Q4J6C6; recombinant PREPL, fluorescence polarization activity-based probe; inhibition, % at 5.96 µM; 320,000 tested, 0.68% active; AID 2751; in the data active means inhibition above about 43%;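 further: 0% = enzyme with DMSO and 100% = wells lacking enzyme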
PAFAH1B3 FP inh = PAFAH1B3 (human) inhibition. Q15102. recombinant PAFAH1B3, FP-rhodamine probe, fluorescence polarization. inhibition, % at 3.39 µM. 340,000 tested, 0.28% active. AID 492972;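 active means inhibition above the screen-wide average of all tested compounds plus 3 SD, cut at about 25% in these data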;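 further: 0% = enzyme with DMSO only and 100% = wells lacking PAFAH1B3 protein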
Apaf-1 inh = inhibitors of human Apaf-1 apoptosome; reconstituted apoptosome caspase-3 activity, DEVD-Rh110 fluorescence; inhibition, % at 20 µM; AID 489030; O14727; 330,000 tested, 0.71% active; active means inhibition of at least 40% at 20 µM;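 further: plate controls were DMSO wells for no effect and DEVD-CHO caspase inhibitor wells for full effect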
Target sequence (O14727 whole entry, looked up): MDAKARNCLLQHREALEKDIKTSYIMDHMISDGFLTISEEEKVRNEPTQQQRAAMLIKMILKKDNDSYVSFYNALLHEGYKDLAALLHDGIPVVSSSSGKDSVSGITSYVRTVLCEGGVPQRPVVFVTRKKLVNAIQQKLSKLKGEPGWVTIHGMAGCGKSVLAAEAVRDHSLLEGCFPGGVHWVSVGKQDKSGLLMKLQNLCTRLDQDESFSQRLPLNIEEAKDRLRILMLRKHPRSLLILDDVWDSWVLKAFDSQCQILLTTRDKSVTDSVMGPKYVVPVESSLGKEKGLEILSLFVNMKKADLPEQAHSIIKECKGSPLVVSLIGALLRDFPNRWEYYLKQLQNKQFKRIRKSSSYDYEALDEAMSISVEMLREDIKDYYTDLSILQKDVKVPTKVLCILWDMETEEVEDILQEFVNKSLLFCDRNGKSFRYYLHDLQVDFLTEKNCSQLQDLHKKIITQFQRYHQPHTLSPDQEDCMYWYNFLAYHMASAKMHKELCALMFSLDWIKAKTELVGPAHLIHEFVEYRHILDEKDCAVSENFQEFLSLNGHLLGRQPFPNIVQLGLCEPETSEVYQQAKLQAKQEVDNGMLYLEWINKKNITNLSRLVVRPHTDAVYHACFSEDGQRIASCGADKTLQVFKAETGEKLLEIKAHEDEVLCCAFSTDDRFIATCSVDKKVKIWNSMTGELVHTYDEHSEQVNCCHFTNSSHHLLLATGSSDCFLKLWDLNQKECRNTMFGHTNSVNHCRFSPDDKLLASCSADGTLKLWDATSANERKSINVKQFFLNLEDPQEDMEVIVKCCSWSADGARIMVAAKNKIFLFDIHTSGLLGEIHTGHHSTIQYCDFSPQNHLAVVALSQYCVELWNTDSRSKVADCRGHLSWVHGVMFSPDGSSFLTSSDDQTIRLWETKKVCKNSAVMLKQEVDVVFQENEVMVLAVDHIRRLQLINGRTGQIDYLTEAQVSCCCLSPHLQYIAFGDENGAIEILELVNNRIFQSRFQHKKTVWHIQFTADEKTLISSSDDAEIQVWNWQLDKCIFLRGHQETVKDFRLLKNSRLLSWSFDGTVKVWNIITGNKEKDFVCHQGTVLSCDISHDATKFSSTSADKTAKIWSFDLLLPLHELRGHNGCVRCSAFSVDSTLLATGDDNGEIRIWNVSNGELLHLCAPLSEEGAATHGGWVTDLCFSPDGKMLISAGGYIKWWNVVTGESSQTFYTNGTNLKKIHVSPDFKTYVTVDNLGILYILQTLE
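Material: biochemical Apaf-1 apoptosome reconstitution. Medium: Hepes buffer, pH 7.5. Also added: cytochrome c activation, bis-DEVD rhodamine 110 substrate. Timing: 30 min compound preincubation, 50 min activation, room temperature. Measured by: rhodamine 110 fluorescence at Ex 480/Em 540 nm.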
pPAFAH FP inh = inhibitors of human plasma PAF acetylhydrolase (pPAFAH); Q13093; inhibition, % at 3.39 µM; 330,000 tested, 1.5% active; recombinant pPAFAH, FP-rhodamine probe fluorescence polarization;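 active means inhibition above the mean inhibition across the screen plus 3 SD, cut at about 25% in these data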;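 further: inhibitors block binding of the rhodamine activity-based probe so polarization drops; 0% = enzyme with DMSO and 100% = wells lacking pPAFAH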
An asterisk follows results filed as active; x = no result given.

SMILES	PAFAH2 inh	PAFAH1B2 FP inh	PREPL inh	PAFAH1B3 FP inh	Apaf-1 inh	pPAFAH FP inh
Cc1ccc(-c2csc(N)n2)cc1	12	70*	x	3	x	x
CCOC(=O)CSc1nnc(NC(=O)CN2CCN(C=O)CC2)s1	2	52*	-3	4	0	3
O=C(COC(=O)CCS(=O)(=O)c1ccc(Cl)cc1)NCCc1ccc(Cl)cc1Cl	-3	26*	-5	-5	24	3
O=C(NCc1cccnc1)C(=O)Nc1nc(C23CC4CC(CC(C4)C2)C3)cs1	23	33*	0	8	11	3
Cc1nn(-c2ccccc2)c(C)c1NC(=O)COC(=O)CC(C)c1ccccc1 (centres undefined)	8	6	7	5	10	27*
CN1C(=O)[C@H]2[C@@H](/C=C/c3ccccc3)N3C(=O)CN(CCO)C(=O)[C@@]3(C)[C@H]2C1=O	3	1	5	2	2	4
O=C(COc1ccc(Cl)cc1Cl)NN=C1CCCCC1	15	0	-3	6	-9	-1
COc1ccc(CNC(=O)COC(=O)c2n[nH]c3ccccc23)cc1	10	-1	-12	2	-1	2
Cn1nnnc1Sc1ncnc2scc(-c3ccc(F)cc3)c12	-15	-7	8	1	-20	29*
Cc1ccc(NCC(=O)N/N=C\C(Br)=C\c2ccccc2)cc1	-8	7	41	14	9	27*
CCc1cccc(CC)c1NC(=O)Cn1c(-c2ccccc2Cl)nc2ccccc21	0	4	1	10	-13	7
CC(C)CN(CC(C)C)C(=O)CN1C(=O)NC2(CCCc3ccccc32)C1=O (centres undefined)	2	10	2	0	6	3
Cc1ccc(OCCC(=O)OCC(=O)NC2CCCC(C)C2C)cc1 (centres undefined)	-3	34*	9	5	6	22
O=C(O)c1ccc(S(=O)(=O)N2CCC(NC(=O)C3CCCCC3)CC2)cc1	-8	1	-6	10	0	4
COc1cccc2c1C(=O)c1c(O)c3c(c(O)c1C2=O)CC(O)(C(C)=O)CC3OC1CC(O)C(O)C(C)O1 (centres undefined)	68*	65*	x	52*	x	x
Cc1ccc(C(=O)NCC2(c3ccccc3)CCCC2)cc1	4	92*	-11	5	7	15
COc1ccc(S(=O)(=O)Nc2cccc(F)c2)cc1C	6	-3	-3	0	-8	27*
CSc1ccc(CN2CCN(CC=C(C)C)C(CCO)C2)cc1 (centres undefined)	-5	-1	15	10	-12	25*
C/C=C/c1ccc(OCC(=O)O)c(OC)c1	-3	5	-5	2	-25	4
CCOc1ccc(CNc2ccc(N3CCCC3)cc2)cc1	1	4	44*	6	35	33*
CNCCNC[C@H](Cc1cccc2ccccc12)NCCc1ccccc1	-4	3	23	0	30	3
O=C1NC[C@@H](c2ccccc2)OC(=O)[C@H](Cc2ccc(F)cc2)C/C=C\C[C@H]1CC(=O)N(CCO)Cc1ccccc1	5	29*	39	7	23	-1
CC1CCCC(NC(=O)COC(=O)CCC2CCCC2)C1C (centres undefined)	-6	2	-6	-4	9	28*
O=C(NC(=O)c1csnn1)Nc1ccccc1Cl	-3	9	5	11	4	3
C/C(CC(C)(C)C1CCCCC1)=N\NC(N)=S	2	41*	-4	2	2	6
SMILES	PAFAH2 inh	PAFAH1B2 FP inh	PREPL inh	PAFAH1B3 FP inh	Apaf-1 inh	pPAFAH FP inh
COc1ccc([C@@H]2CC=C(C(=O)O)[C@H](c3cccc(Cl)c3)N2S(=O)(=O)c2ccccc2C)cc1	3	26*	6	7	14	2
COC(=O)[C@@H]1CCCN1Cc1c(C(=O)N2CCOCC2)nc2c(C)cccn12	2	-1	19	3	-1	2
CN(C)c1cccc(C(=O)Nc2nnc(Cc3ccccc3)s2)c1	-7	7	26	2	35	7
Cc1cc(OCC(=O)N(Cc2ccco2)c2c(N)n(Cc3ccccc3)c(=O)[nH]c2=O)ccc1Cl	-6	0	4	-6	-7	2
CCc1n[nH]c(=S)n1/N=C/c1ccc2c(c1)OCO2	3	2	0	-4	-18	9
CCOc1ccc(OCCC(=O)OCC(=O)NC2CCCCC2)cc1	7	7	5	22	8	31*
Cc1cc(=O)oc2c3c(cc(OCC(=O)NC4CC4)c12)OC(C)(C)CC3	14	4	5	-1	2	13
O=C(CSc1cccc[n+]1[O-])c1cc(Cl)ccc1Cl	26	9	7	2	10	-3
CCOC(=O)C1=CN(Cc2cccc(F)c2)S(=O)(=O)N(CC)C1CCc1ccccc1 (centres undefined)	1	2	x	3	29	-1
Cc1csc(NC(=O)CN2C(=O)COc3ccc(Cl)cc32)n1	10	6	7	11	18	1
Cc1ccc(N2C(=O)[C@@H]3[C@H](C2=O)C2c4ccccc4C=CN2[C@@H]3C(=O)c2ccco2)cc1 (some centres undefined)	1	0	x	7	x	x
CCc1cc2cc(C)ccc2nc1SCC(=O)N1CC(=O)Nc2ccccc21	-11	0	13	7	17	29*
Cc1ccc(SCC(=O)OCC(=O)N(C)CC(=O)Nc2ccccc2Cl)cc1C	-1	5	0	7	7	34*
O=C(Cn1nc(Cc2cccnc2)c2ccccc2c1=O)Nc1ccccc1F	1	1	-7	1	-12	25*
O=C(NN=C1CCCC1)c1cc(-c2ccc(F)cc2)nc2ccccc12	3	-3	-24	-6	-5	-8
CC(=O)N1CC=C2C(C#N)=C(N)C(C#N)(C#N)[C@H](c3ccoc3)[C@H]2C1	2	4	7	4	0	3
CCOc1ccc(N(CC(=O)NCCc2ccc(Cl)cc2)S(=O)(=O)c2c(C)[nH]c(=O)[nH]c2=O)cc1	7	28*	11	11	9	6
COC(=O)c1ccc(CNC(=O)C2CCC(=O)N(CCc3ccccc3)C2)cc1 (centres undefined)	4	3	x	-3	-2	x
CC(C1CCN(Cc2nc(C3CC3)no2)CC1)N1CCOCC1 (centres undefined)	-6	1	-9	5	-25	1
O=C(O)C1C(C(=O)O)C1(c1ccccc1)c1ccccc1 (centres undefined)	-3	0	-1	5	-21	1
O=C(O)Cc1c[nH]c2ccc(O)cc12	11	2	9	0	-14	3
COC1=C(c2ccccc2)C(=O)c2ccccc2C1=O	4	5	5	6	16	7
COc1ccc(OC)c(/C=C2\SC(N3CCCC(C)C3)=NC2=O)c1 (centres undefined)	-3	1	9	17	8	27*

Bioassay records as filed in PubChem BioAssay.
